# From ChEMBL document CHEMBL1156509, “Survival in the presence of antifungals: genome-wide expression profiling of Aspergillus niger in response to sublethal concentrations of caspofungin and fenpropimorph” (2007)
# Active and inactive are the calls of the source.
# How the values were obtained:
# Aspergillus niger [1] = test: Effect on morphological changes in Aspergillus niger JvD1.1 assessed as tip swelling; assay type: functional, organism-based
# Aspergillus niger [2] = test: Induction of dppA gene expression in Aspergillus niger by microarray analysis relative to control; assay type: functional
# Method in brief: (§1)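 A. niger N402 conidia (5×10^9) grown in 5 L fermentation medium in a bioreactor at 37 °C, pH 3, 250 rpm. Drug in distilled H2O or H2O alone added at 5 h; mycelium harvested by filtration 1 h later and frozen in liquid nitrogen. cRNA hybridized to Affymetrix A. niger GeneChips, two independent bioreactor runs per condition; normalized, ≥1.5-fold change at p 0.05 cutoff.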
# Aspergillus niger [3] = test: Induction of ugpA gene expression in Aspergillus niger by microarray analysis relative to control; assay type: functional; method in brief: as §1
# Aspergillus niger [4] = test: Effect on morphological changes in Aspergillus niger N402 germlings assessed as germ tube elongation and branching at 5 ng/mL after 5 hrs; assay type: functional, organism-based
# Method in brief: (§2)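 Compound or water control was added, then 1 h more at 37 °C. Adherent germlings were scored by microscopy, at least 50 per sample, as branched or unbranched. Branching index = branched/total germlings.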
# Aspergillus niger [5] = test: Effect on morphological changes in Aspergillus niger N402 germlings assessed as tip swelling at 0.9 ug/mL after 5 hrs; assay type: functional, organism-based
# Aspergillus niger [6] = test: Induction of agtA gene expression in Aspergillus niger by microarray analysis relative to control; assay type: functional; method in brief: as §1
# Aspergillus niger [7] = test: Upregulation of agtA gene expression in Aspergillus niger relative to control; assay type: functional, organism-based
# Method in brief: (§3)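 N402 conidia (5×10^9) were grown in 5 l fermentation medium, pH 3, 37 °C, 250 rpm in a bioreactor. After 5 h compound was added (water for controls); mycelium was harvested 1 h later. RNA was hybridized to A. niger Affymetrix GeneChips from two independent bioreactor runs. Genes with ≥1.5-fold change at p < 0.05 after normalization were counted as differentially expressed.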
# Aspergillus niger [8] = test: Antifungal activity against Aspergillus niger RD6.47 at 25.6 ug/mL by microtiter plate; assay type: functional, organism-based
# Method in brief: (§4)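 Reporter germlings (cytoplasmic PagsA-GFP JvD1.1 or nuclear PagsA-H2B-GFP RD6.47), 2×10^4 conidia per well in 2× CM, pre-grown 6 h at 37 °C. A 2-fold dilution series (seven concentrations) was then added and plates were held 3 h at 30 °C. Adherent germlings were imaged, and growth inhibition was scored 0/1/2 from hyphal length.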
# Aspergillus niger [9] = test: Effect on morphological changes in Aspergillus niger N402 germlings assessed as branching index at 50 ng/mL; assay type: functional
# Method in brief: (§5)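 N402 conidia (5×10^5) were germinated 5 h at 37 °C on coverslips in 5 ml liquid MM plus 0.003% yeast extract. Compound was added (water for controls) and culture continued 1 h at 37 °C. At least 50 adherent germlings were scored microscopically as branched or unbranched; branching index = branched/(branched + unbranched).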
# Aspergillus niger [10] = test: Effect on morphological changes in Aspergillus niger N402 germlings assessed as tip swelling at 5 ng/mL after 5 hrs; assay type: functional, organism-based
# Aspergillus niger [11] = test: Induction of crhB gene expression in Aspergillus niger by microarray analysis relative to control; assay type: functional; method in brief: as §1
# Aspergillus niger [12] = test: Induction of chsB gene expression in Aspergillus niger by microarray analysis relative to control; assay type: functional; method in brief: as §1
# Aspergillus niger [13] = test: Induction of gnaA gene expression in Aspergillus niger by microarray analysis relative to control; assay type: functional; method in brief: as §1
# Aspergillus niger [14] = test: Induction of hocA gene expression in Aspergillus niger by microarray analysis relative to control; assay type: functional; method in brief: as §1
# Aspergillus niger [15] = test: Effect on morphological changes in Aspergillus niger N402 germlings assessed as germ tube elongation and branching at 0.9 ug/mL after 5 hrs; assay type: functional, organism-based; method in brief: as §2
# Aspergillus niger [16] = test: Induction of rhoB gene expression in Aspergillus niger by microarray analysis relative to control; assay type: functional; method in brief: as §1
# Aspergillus niger [17] = test: Induction of pgmB gene expression in Aspergillus niger by microarray analysis relative to control; assay type: functional; method in brief: as §1
# Aspergillus niger [18] = test: Antifungal activity against Aspergillus niger JvD1.1 at 25.6 ug/mL by microtiter plate; assay type: functional, organism-based; method in brief: as §4
# Aspergillus niger [19] = test: Induction of srgA gene expression in Aspergillus niger by microarray analysis relative to control; assay type: functional; method in brief: as §1
# Aspergillus niger [20] = test: Effect on morphological changes in Aspergillus niger N402 germlings assessed as tip swelling at 5 ug/mL after 5 hrs; assay type: functional, organism-based
# Aspergillus niger [21] = test: Induction of gelA gene expression in Aspergillus niger by microarray analysis relative to control; assay type: functional; method in brief: as §1
# Aspergillus niger [22] = test: Induction of mkkA gene expression in Aspergillus niger by microarray analysis relative to control; assay type: functional; method in brief: as §1
# Aspergillus niger [23] = test: Effect on morphological changes in Aspergillus niger RD6.47 assessed as tip swelling; assay type: functional, organism-based
# Aspergillus niger [24] = test: Induction of gfaA gene expression in Aspergillus niger by microarray analysis relative to control; assay type: functional; method in brief: as §1
# Aspergillus niger [25] = test: Induction of bgtB gene expression in Aspergillus niger by microarray analysis relative to control; assay type: functional; method in brief: as §1
# Aspergillus niger [26] = test: Upregulation of Rho2-GTPase gene expression in Aspergillus niger relative to control; assay type: functional, organism-based; method in brief: as §3
# Aspergillus niger [27] = test: Antifungal activity against Aspergillus niger JvD1.1 by microtiter plate; assay type: functional, organism-based; method in brief: as §4
# Aspergillus niger [28] = test: Antifungal activity against Aspergillus niger RD6.47 by microtiter plate; assay type: functional, organism-based; method in brief: as §4
# Aspergillus niger [29] = test: Induction of agsA expression in Aspergillus niger N402 germlings; assay type: functional, organism-based
# Method in brief: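 RNA from 1 h-treated N402 bioreactor germlings (5 h pre-growth, FM pH 3, 37 °C) was hybridised to A. niger Affymetrix arrays, biological duplicate. Data were normalised; differential expression was taken as at least 1.5-fold change with p cutoff 0.05. Northern blots on the same RNA were used for validation.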
# Aspergillus niger [30] = test: Effect on morphological changes in Aspergillus niger N402 germlings assessed as germ tube elongation and branching at 5 ug/mL after 5 hrs; assay type: functional, organism-based; method in brief: as §2
# Aspergillus niger [31] = test: Induction of dpmA gene expression in Aspergillus niger by microarray analysis relative to control; assay type: functional; method in brief: as §1
# Aspergillus niger [32] = test: Effect on morphological changes in Aspergillus niger N402 germlings assessed as increase in germ tube; assay type: functional, organism-based
# Method in brief: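 Bioreactor: 5×10^9 N402 conidia in 5 l fermentation medium, pH 3 controlled, 37 °C, 250 rpm. Compound in water (or water alone) added at 5 h, then 1 h further cultivation. At least 200 germlings per run were counted for germ tubes per germling and subapical branches. Mean ± S.D. from two independent runs.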
# Aspergillus niger [33] = test: Effect on increase sub apical branching in Aspergillus niger N402 germlings assessed as branching index at 5 ng/mL after 5 hrs; assay type: functional; method in brief: as §5
# Aspergillus niger [34] = test: Induction of lplB gene expression in Aspergillus niger by microarray analysis relative to control; assay type: functional; method in brief: as §1
# Aspergillus niger [35] = test: Induction of gfaB gene expression in Aspergillus niger by microarray analysis relative to control; assay type: functional; method in brief: as §1
# Aspergillus niger [36] = test: Induction of GFP tagged PagsA-H2B expression in Aspergillus niger RD6.47 by fluorescence microscopy; assay type: functional, organism-based
# Method in brief: (§6)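 Conidia of the agsA-promoter GFP reporters (2×10^4 per well, 2× CM) germinated 6 h at 37 °C, then were exposed 3 h at 30 °C to seven 2-fold serial dilutions. GFP in adherent germlings was read by fluorescence microscopy and scored 0 (basal), 1 (intermediate) or 2 (high). Positive control was a PgpdA-H2B-GFP strain; N402 was the negative control.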
# Aspergillus niger [37] = test: Induction of crhC gene expression in Aspergillus niger by microarray analysis relative to control; assay type: functional; method in brief: as §1
# Aspergillus niger [38] = test: Induction of dfgC gene expression in Aspergillus niger by microarray analysis relative to control; assay type: functional; method in brief: as §1
# Aspergillus niger [39] = test: Induction of GFP tagged PagsA-H2B expression in Aspergillus niger RD6.47 at 25.6 ug/mL by fluorescence microscopy; assay type: functional, organism-based; method in brief: as §6
# Aspergillus niger [40] = test: Induction of GFP tagged PagsA expression in Aspergillus niger JvD1.1 at 25.6 ug/mL by fluorescence microscopy; assay type: functional, organism-based; method in brief: as §6
# Aspergillus niger [41] = test: Induction of rapA gene expression in Aspergillus niger by microarray analysis relative to control; assay type: functional; method in brief: as §1
# Aspergillus niger [42] = test: Induction of GFP tagged PagsA expression in Aspergillus niger JvD1.1 by fluorescence microscopy; assay type: functional, organism-based; method in brief: as §6
# Aspergillus niger [43] = test: Effect on increase sub apical branching in Aspergillus niger N402 germlings assessed as branching index at 5 ug/mL after 5 hrs; assay type: functional; method in brief: as §2
# Aspergillus niger [44] = test: Effect on morphological changes in Aspergillus niger N402 germlings assessed as branching index at 50 ug/mL; assay type: functional
# Aspergillus niger [45] = test: Antifungal activity against Aspergillus niger JvD1.1 at 104.2 ug/mL by microtiter plate; assay type: functional, organism-based
# Method in brief: (§7)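 Reporter conidia (2×10^4 per well) were pre-grown 6 h at 37 °C in 2× CM in glass-bottom plates. An equal volume of a 2-fold dilution series (seven concentrations) was added, then 3 h at 30 °C. Medium was discarded and adherent germlings imaged. Growth inhibition was scored 0/1/2 from hyphal length.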
# Aspergillus niger [46] = test: Induction of crhD gene expression in Aspergillus niger by microarray analysis relative to control; assay type: functional; method in brief: as §1
# Aspergillus niger [47] = test: Induction of GFP tagged PagsA expression in Aspergillus niger JvD1.1 at 104.2 ug/mL by fluorescence microscopy; assay type: functional, organism-based
# Method in brief: (§8)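 agsA promoter-GFP reporters, cytoplasmic (JvD1.1) or nuclear H2B-targeted (RD6.47). Germlings pre-grown 6 h at 37 °C in 2× CM, exposed 3 h at 30 °C to seven 2-fold dilutions. GFP levels were scored by fluorescence microscopy as 0 (basal), 1 (intermediate) or 2 (high). Controls: gpdA-H2B-GFP strain MA26.1 (positive), N402 (negative).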
# Aspergillus niger [48] = test: Antifungal activity against Aspergillus niger RD6.47 at 104.2 ug/mL by microtiter plate; assay type: functional, organism-based; method in brief: as §7
# Aspergillus niger [49] = test: Induction of GFP tagged PagsA-H2B expression in Aspergillus niger RD6.47 at 104.2 ug/mL by fluorescence microscopy; assay type: functional, organism-based; method in brief: as §8
smiles,measurement,setting,value
CC[C@H](C)C[C@H](C)CCCCCCCCC(=O)N[C@H]1C[C@@H](O)[C@@H](NCCN)NC(=O)[C@@H]2[C@@H](O)CCN2C(=O)[C@H]([C@H](O)CCN)NC(=O)[C@H]([C@H](O)[C@@H](O)c2ccc(O)cc2)NC(=O)[C@@H]2C[C@@H](O)CN2C(=O)[C@H]([C@@H](C)O)NC1=O [CASPOFUNGIN],Activity,Aspergillus niger [1],Active
same,fold change (FC),Aspergillus niger [2],2.62
same,fold change (FC),Aspergillus niger [3],1.64
same,Activity,Aspergillus niger [4],Active
same,Activity,Aspergillus niger [5],Active
same,fold change (FC),Aspergillus niger [6],2.1
same,Activity,Aspergillus niger [7],Active
same,Activity,Aspergillus niger [8],Active
same,Activity,Aspergillus niger [9],43.7%
same,Activity,Aspergillus niger [10],Active
same,fold change (FC),Aspergillus niger [11],2.58
same,fold change (FC),Aspergillus niger [12],3.08
same,fold change (FC),Aspergillus niger [13],3.18
same,fold change (FC),Aspergillus niger [14],2.03
same,Activity,Aspergillus niger [15],Active
same,fold change (FC),Aspergillus niger [16],2.32
same,fold change (FC),Aspergillus niger [17],1.95
same,Activity,Aspergillus niger [18],Active
same,fold change (FC),Aspergillus niger [19],2.51
same,Activity,Aspergillus niger [20],Active
same,fold change (FC),Aspergillus niger [21],3.05
same,fold change (FC),Aspergillus niger [22],2.03
same,Activity,Aspergillus niger [23],Active
same,fold change (FC),Aspergillus niger [24],2.32
same,fold change (FC),Aspergillus niger [25],1.77
same,Activity,Aspergillus niger [26],Active
same,Activity,Aspergillus niger [27],Active
same,Activity,Aspergillus niger [28],Active
same,Activity,Aspergillus niger [29],Active
same,Activity,Aspergillus niger [30],Active
same,fold change (FC),Aspergillus niger [31],1.85
same,Activity,Aspergillus niger [32],Active
same,Activity,Aspergillus niger [33],34.5%
same,fold change (FC),Aspergillus niger [34],1.77
same,fold change (FC),Aspergillus niger [35],7.98
same,Activity,Aspergillus niger [36],Active
same,fold change (FC),Aspergillus niger [37],2.03
same,fold change (FC),Aspergillus niger [38],2.4
same,Activity,Aspergillus niger [39],Active
same,Activity,Aspergillus niger [40],Active
same,fold change (FC),Aspergillus niger [41],2.16
same,Activity,Aspergillus niger [42],Active
CC(Cc1ccc(C(C)(C)C)cc1)CN1C[C@@H](C)O[C@@H](C)C1 (some centres not stated) [FENPROPIMORPH],Activity,Aspergillus niger [43],33%
same,Activity,Aspergillus niger [44],30.5%
same,Activity,Aspergillus niger [4],Active
same,Activity,Aspergillus niger [5],Active
same,Activity,Aspergillus niger [45],Active
same,fold change (FC),Aspergillus niger [46],1.51
same,Activity,Aspergillus niger [10],Active
same,Activity,Aspergillus niger [47],Active
same,Activity,Aspergillus niger [15],Active
same,Activity,Aspergillus niger [20],Active
same,Activity,Aspergillus niger [48],Active
same,Activity,Aspergillus niger [29],Active
same,Activity,Aspergillus niger [30],Active
same,Activity,Aspergillus niger [32],Active
same,Activity,Aspergillus niger [49],Active
